Published values of several laboratories.
Protocols differ between the studies behind these lines.
Effect on: cell growth or viability

| SMILES | cell line | assay | conditions | endpoint | result |
| --- | --- | --- | --- | --- | --- |
| COc1ccc(/C=N/NC(=O)c2ccc(Nc3cc(C)nc4c(O)cccc34)cc2)cc1O | SMMC-7721 | MTT | 20 µM | inhibition | 30.3% |
| O=C(/C=C(O)/C=C/c1ccncc1)/C=C/c1c[nH]c2ccccc12 | CHO-K1 | SRB | 72 h | IC50 | 66.3 µM |
| Clc1ccc(-c2nc3ccccc3[nH]2)cc1 | human Rhabdomyosarcoma cell | MTT | 48 h | IC50 | > 100 µM |
| COc1ccc(-c2ccc(/C(C)=N/O)c(O)c2Cl)cc1Cl | NCI-H1299 | MTT | 30 µM, 48 h | viability | 65% |
| CS(=O)(=O)CCNCc1ccc(-c2ccc3ncnc(Nc4ccc(OCc5cccc(F)c5)c(Cl)c4)c3c2)o1 | NCI-H1299 | MTT | 72 h | EC50 | 41 µM |
| Cc1ccc2nc(-c3ccc(Cl)c(Cl)c3)n(Cc3ccccc3)c2c1 | human Rhabdomyosarcoma cell | MTT |  | IC50 | 78.9 µM |
| N#C[Se]CC1Cc2ccc(Oc3ccccc3)cc2O1 (racemic) | Vero |  | 72 h | CC50 | > 20 µM |
| Cc1ccc2nc(-c3ccc(N(C)C)cc3)[nH]c2c1 | human Rhabdomyosarcoma cell | MTT | 48 h | IC50 | 24.3 µM |
| COc1cc(Nc2nccc(-c3cnn4nc(OC)ccc34)n2)cc(C(F)(F)F)c1 | NCI-H1437 | ATP luminescence |  | IC50 | 0.75 µM |
| Cc1cc(Nc2ncc(Cl)c(Nc3ccccc3S(=O)(=O)C(C)C)n2)c(OC(C)C)cc1C1CCNCC1 | NCI-H3122 | MTT | 10 µg/mL, 72 h | inhibition | 93% |
| C/C(=N\O)c1ccc(-c2ccc(OC(F)(F)F)cc2)c(Cl)c1O | NCI-H1299 | MTT | 30 µM, 48 h | viability | 106% |
| Clc1ccc(Cn2c(-c3ccc(Cl)cc3)nc3ccccc32)cc1 | human Rhabdomyosarcoma cell | MTT |  | IC50 | 9.67 µM |
| Cc1cc(Nc2ccc(C(=O)N/N=C/c3cccs3)cc2)c2cccc(O)c2n1 | SMMC-7721 | MTT | 20 µM | inhibition | 40.7% |
| C=CC(=O)N1CCN(c2nc(=O)n(-c3c(C)ccnc3C(C)C)c3nc(-c4c(O)cccc4F)c(F)cc23)[C@@H](C)C1 | NCI-H1437 | ATP luminescence | 5 days | GI50 | > 10 µM |
| Cc1cc(Nc2ccc(C(=O)N/N=C/c3ccccc3)cc2)c2cccc(O)c2n1 | SMMC-7721 | MTT | 20 µM | inhibition | 28.5% |
| Clc1ccc(-c2nc3ccccc3[nH]2)cc1Cl | human Rhabdomyosarcoma cell | MTT | 48 h | IC50 | 10.4 µM |
| CC(=O)c1c(C)c2cnc(Nc3ccc(N4CCNCC4)cn3)nc2n(C2CCCC2)c1=O | HCC70 | resazurin |  | GI50 | > 5 µM |
| COc1cc(/C=C/C(=O)/C=C(O)/C=C/c2cccc3cnccc23)ccc1O | CHO-K1 | MTT | 72 h | IC50 | 7.6 µM |
| Clc1ccccc1-c1nc2ccccc2[nH]1 | human Rhabdomyosarcoma cell | MTT | 48 h | IC50 | 42.4 µM |
| C[C@@H](Oc1cc(-c2cnn(C3CCNCC3)c2)cnc1N)c1c(Cl)ccc(F)c1Cl | NCI-H3122 | MTT | 1 µg/mL, 72 h | inhibition | 77.5% |
| Cc1ccc2nc(-c3ccc4c(c3)OCO4)[nH]c2c1 | human Rhabdomyosarcoma cell | MTT | 48 h | IC50 | > 100 µM |
| Cc1cc(=O)n(C)c2cc(N3C(=O)CC[C@H](NS(=O)(=O)CC(C)C)[C@H]3c3ccc(Cl)cc3)ccc12 | HL-60 |  | 7 days | EC50 | 5.03 µM |
